The source of these data is PubChem BioAssay.

Active and inactive are the calls of the source.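 Rule for the calls, unless noted: active = compounds giving at least 50% inhibition in the cell-based MKP-3 phosphatase rescue imaging test; inactive = the rest.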

A short description of experiment [1]: inhibitors of TNFa-induced NFkB p65 translocation, primary screen, imaging, HUVEC, MLSMR starter and 10KST1 sets (AID 438;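 active = inhibition above 20% together with a positive visual image hit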;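 note: compound added about 3h40 before a 20 min TNFalpha stimulation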;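 for inhibition: signal is the nuclear over cytoplasmic p65 intensity ratio per well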). The following applies: HUVEC TNFa-induced p65 nuclear translocation; cell count: measured here: nuclei count (cytotoxicity indicator), at 2.08 µM; inhibition: at 2 µM, stronger effect = higher value, 0% TNFa-plus-vehicle, 100% no-TNFa wells.
Experiment [2] can be described thus: endothelial E-selectin expression blockers – imaging, HUVEC, immunofluorescence, MLSMR starter and 10KST1 sets, primary screen (AID 487;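 active = visually confirmed hit in the image check and inhibition above 20%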;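 for inhibition: signal is fraction of cell area covered by stained E-selectin grains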;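 for nuclei count: 100% = median nuclei count of all wells on the same plate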). The following applies: HUVEC TNFalpha-induced E-selectin immunofluorescence imaging, at 2 µM; inhibition: stronger effect = higher value; nuclei count: measured here: cell number, toxicity.
Experiment [3] can be described thus: Primary imaging screen for DUSP6 inhibitors that restore phospho-Erk in transfected HeLa cells, chemical complementation (AID 609).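 For inhibition: phospho-Erk level distribution per well compared with pooled transfected vehicle control wells.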 The following applies: HeLa MKP-3 transfected, phospho-Erk imaging KS statistic, at 10 µM, cells stimulated with TPA for 15 min.
For experiment [4], the target named is Dual specificity protein phosphatase 6 (Homo sapiens) (UniProt Q16828). The description is as above. The following applies: HeLa MKP-3 transfected, phospho-Erk imaging KS statistic; at 10 µM; stronger effect = higher value; cells stimulated with TPA for 15 min.
Chain of Dual specificity protein phosphatase 6 (Homo sapiens) (Q16828 whole entry, looked up): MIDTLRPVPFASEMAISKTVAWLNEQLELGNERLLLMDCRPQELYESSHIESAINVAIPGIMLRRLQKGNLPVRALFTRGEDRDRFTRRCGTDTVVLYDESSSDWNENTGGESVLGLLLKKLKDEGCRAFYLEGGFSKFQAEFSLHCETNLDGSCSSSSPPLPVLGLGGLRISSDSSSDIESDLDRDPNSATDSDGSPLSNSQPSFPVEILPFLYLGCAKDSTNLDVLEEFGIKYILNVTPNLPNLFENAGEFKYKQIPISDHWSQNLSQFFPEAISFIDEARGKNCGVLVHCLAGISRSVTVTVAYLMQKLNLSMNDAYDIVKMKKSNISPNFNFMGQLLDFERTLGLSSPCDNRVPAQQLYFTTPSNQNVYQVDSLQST
In experiment [5] the target is Voltage-gated potassium channel subunit beta-2 (Rattus norvegicus) (UniProt P62483). Kind of experiment: inhibitors of rat Kvbeta2 reductase activity – biochemical, NADPH fluorescence, primary screen (AID 622;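 active = fluorescence slope higher than the sample average by over 3 SD, cut at about -0.22 in these data, passing the limit was not always enough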;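 note: slope of raw intensity against log time taken from 70 to 1610 s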). The following applies: recombinant KvBeta, 4-cyanobenzaldehyde reduction, at 10 µM, stronger effect = higher value.
Chain of Voltage-gated potassium channel subunit beta-2 (Rattus norvegicus) (P62483 whole entry, looked up): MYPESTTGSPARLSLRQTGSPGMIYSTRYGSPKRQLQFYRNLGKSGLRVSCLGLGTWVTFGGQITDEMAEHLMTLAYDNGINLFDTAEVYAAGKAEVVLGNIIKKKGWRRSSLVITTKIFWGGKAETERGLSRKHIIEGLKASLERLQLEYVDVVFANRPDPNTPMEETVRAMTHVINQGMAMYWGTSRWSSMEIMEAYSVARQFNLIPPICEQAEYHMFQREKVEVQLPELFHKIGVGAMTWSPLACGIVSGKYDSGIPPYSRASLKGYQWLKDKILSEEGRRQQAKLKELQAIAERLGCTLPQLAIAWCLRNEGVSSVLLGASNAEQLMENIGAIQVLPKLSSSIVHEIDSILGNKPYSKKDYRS
For experiment [6] the target is unchanged. Kind of experiment: enhancers of rat Kvbeta2 NADPH turnover – biochemical, NADPH fluorescence, primary screen (AID 623;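 active = NADPH fluorescence slope more negative than the mean of all samples by about 3 SD, 99.7% confidence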;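 note: fluorescence intensity change per second fitted from 20 to 320 s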). The following applies: Recombinant KvBeta, NADPH fluorescence decrease slope, 10 min; at 10 µM; stronger effect = lower value.
The target of experiment [7] is Alpha-2C adrenergic receptor (Homo sapiens) (UniProt P18825). Kind of experiment: compounds altering alpha2C-coupled GIRK flux – cell-based, HEK293 alpha2C/GIRK1/2, thallium flux, primary screen (AID 624;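 active = fluorescence slope after compound addition differing from the mean of all screened samples at 99.7% confidence, in either direction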;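 note: slope of fluorescence ratio to pre-addition baseline per second over 15 to 24 s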). The following applies: thallium flux BTC fluorescence, at 10 µM, actives lie on both sides.
Chain of Alpha-2C adrenergic receptor (Homo sapiens) (P18825 whole entry, looked up): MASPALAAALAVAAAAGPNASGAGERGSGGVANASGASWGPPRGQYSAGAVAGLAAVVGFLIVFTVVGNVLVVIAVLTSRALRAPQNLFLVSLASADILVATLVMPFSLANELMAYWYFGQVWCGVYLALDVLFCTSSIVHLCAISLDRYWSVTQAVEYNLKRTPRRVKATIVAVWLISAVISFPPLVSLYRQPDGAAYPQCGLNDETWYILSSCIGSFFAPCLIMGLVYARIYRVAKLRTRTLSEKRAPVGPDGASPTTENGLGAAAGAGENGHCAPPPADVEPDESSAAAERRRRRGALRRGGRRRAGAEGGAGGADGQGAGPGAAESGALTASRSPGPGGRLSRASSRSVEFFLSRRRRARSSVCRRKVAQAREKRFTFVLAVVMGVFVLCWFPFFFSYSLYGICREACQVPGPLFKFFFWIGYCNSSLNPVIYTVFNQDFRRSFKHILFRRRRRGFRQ
Experiment [8] in a line: inhibitors of larval lipid processing in zebrafish, primary screen, whole organism, PED6 fluorescence, gall bladder and intestine (AID 686;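 active = a full or partial loss of lipid-probe fluorescence in the fish gall bladder, intestine or both, judged by eye; inactive = no fluorescence loss, or compound toxic to the fish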;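 note: larvae 5 to 7 days old with five fish per well; signal comes from phospholipase A2 cleavage of quenched PED6 carried via bile; overnight exposure to compound and PED6 before scoring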). The following applies: Zebrafish larvae PED6 lipid processing, fluorescence scoring; screened at 20 µM (by protocol). The gist of the method:
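Doses: 20 µM single dose. Test system: live zebrafish larvae aged 5-7 days, whole organism. Quantity: five larvae per well. Measured by: By-eye fluorescence microscopy. Reagent: ingested quenched lipid PED6 at 100 nM. Read-out: visual per-well fluorescence inhibition score. Times: overnight exposure of larvae to compound plus PED6.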

Experiment [9] can be described thus: loss of swimming-algae plug formation – whole organism, Chlamydomonas reinhardtii, WT vs cilia-less mutant, absorbance, 96-well, primary screen (AID 463189;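 active = inhibition at or above 50% relative to wild type and mutant plate controls; inactive = inhibition below 50%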;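 note: 0% = wild type cc124 cells in DMSO and 100% = ciliumless bld1 mutant cells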). The following applies: Chlamydomonas reinhardtii gravitaxis, OD600 absorbance, 2 days; at 10 µM; stronger effect = higher value.
[10] abbreviates: measured here: cell density z-score.
[11] abbreviates: measured here: nuclear c-Myc green intensity z-score.
Setting [12] is: measured here: nuclear pErk red intensity z-score, stronger effect = higher value.

In general, inhibition refers to the relative decrease from the control value, in per cent. As for `CCCc1[nH]nc2c1C(c1c(C)nn(-c3ccccc3)c1Cl)C(C#N)=C(N)O2` (centres undefined), in experiment [1], the cell count is 673. Also, the inhibition in experiment [1] was -3.2% (inactive); in [2], -234% (inactive); in experiment [4] it was 12.7% (inactive); in [9] it was -5.65% (inactive). Besides, the nuclei count in experiment [2] worked out at 148%. Further, the z-score in experiment [3] (setting [10]) was 1.26; in experiment [3] (setting [11]) it was 0.14; in [3] (setting [12]), -0.117. Besides, the fluorescence slope in experiment [5] was -0.399 (inactive). In addition, in experiment [6], the NADPH fluorescence slope is -1.9e-06 (inactive). For the same molecule, in experiment [7], the slope was 0.00594 (inactive). Moreover, in [8], the call was inactive.

On to `CCOC(=O)C(CC(=O)O)N1CCCCC1` (centres undefined), for which the cell count in experiment [1] was 485. Also, the inhibition in [1] was -6.2% (inactive); in [2], -40.2% (inactive); in experiment [4], 3.5% (inactive); in [9], -13.4% (inactive). The same molecule came in with a nuclei count in [2] of 89.2%. In addition, the z-score in [3] (setting [10]) is -1.03; in [3] (setting [11]), 1.55; in [3] (setting [12]), -0.781. Moreover, the fluorescence slope in experiment [5] is -0.367 (inactive). Moreover, the NADPH fluorescence slope in [6] is 4.4e-05 (inactive). Also, the slope in experiment [7] is 0.00418 (inactive). In [8], the outcome was inactive.

Consider `CCOC(=O)CSc1nc(N(C)C)nc(N(C)C#N)n1`, for which the cell count in [1] worked out at 570. In addition, the inhibition is -6.8% (inactive) in [1], -140% (inactive) in experiment [2], 5.57% (inactive) in [4] and -9.74% (inactive) in experiment [9]. This molecule also yielded a nuclei count in experiment [2] of 113%. Further, the z-score in [3] (setting [10]) was 0.476; in [3] (setting [11]) it was -0.876; in experiment [3] (setting [12]), -1.19. Further, the fluorescence slope in [5] was -0.478 (inactive). In [6], the NADPH fluorescence slope is -0.00031 (inactive). In addition, in [7], the slope was 0.00712 (inactive). The result in experiment [8] was inactive.

Consider `Cn1c(OCc2cccnc2)nc2c1c(=O)n(Cc1ccc(Cl)cc1)c(=O)n2C`, for which the cell count in [1] was found to be 653. Besides, the inhibition in [1] was -7.1% (inactive); in experiment [2], 6.1% (inactive); in [4], 2.46% (inactive); in [9], 66.4% (active). Besides, the nuclei count in experiment [2] turned out to be 156%. Further, the values for the z-score in experiment [3] (setting [10]), in [3] (setting [11]) and in experiment [3] (setting [12]) were -0.404, 0.0478 and 1.27, respectively. In [5], the fluorescence slope was -0.505 (inactive). Besides, in experiment [6], the NADPH fluorescence slope was -9.6e-05 (inactive). In experiment [7], the slope is 0.00416 (inactive). Further, the result in experiment [8] was inactive.

Take `CSc1nc2sc3c(c2c(=O)[nH]1)CCC(C)C3` (centres undefined): in experiment [1], the cell count came out at 503. The inhibition in [1] was -19.4% (inactive); in [2], -109% (inactive); in [4], 20.2% (inactive); in experiment [9], 3.37% (inactive). In [2], this molecule yielded a nuclei count of 191%. For the same molecule, the z-score in [3] (setting [10]) is -1.18; in experiment [3] (setting [11]), 2.07; in experiment [3] (setting [12]), -0.579. Besides, the fluorescence slope in experiment [5] is -0.364 (inactive). Also, the NADPH fluorescence slope in [6] was 1.3e-05 (inactive). Further, the slope in [7] is 0.00953 (active). The outcome in experiment [8] was inactive.

For the molecule `NC(=O)CSc1nc(N)c2c3c(sc2n1)CCCCC3`, the cell count in experiment [1] came out at 620. The inhibition in experiment [1] was -15.9% (inactive); in [2], 47.7% (inactive); in experiment [4], -2.29% (inactive); in experiment [9], 10.9% (inactive). In experiment [2], the nuclei count is 164%. Also, the results for the z-score in [3] (setting [10]), in experiment [3] (setting [11]) and in experiment [3] (setting [12]) were -1.12, -0.0373 and 0.273, respectively. Further, in [5], the fluorescence slope is -0.362 (inactive). Also, in experiment [6], the NADPH fluorescence slope is -6.1e-05 (inactive). The slope in experiment [7] was 0.0046 (inactive). Further, in [8], the call was inactive.

For `CC(C)(C)OC(=O)NCCC(=O)Oc1ccc2ccc(=O)oc2c1`, the cell count in experiment [1] was 499. Besides, the inhibition in experiment [1] is -1.3% (inactive); in [2], -209% (inactive); in experiment [4] it was -11% (inactive); in experiment [9] it was 16.5% (inactive). This molecule also had a nuclei count in experiment [2] of 185%. Besides, the figures for the z-score in experiment [3] (setting [10]), in [3] (setting [11]) and in experiment [3] (setting [12]) were 0.0263, 0.375 and 0.541, respectively. Also, in [5], the fluorescence slope is -0.362 (inactive). Besides, the NADPH fluorescence slope in [6] was -2.1e-05 (inactive). In addition, in experiment [7], the slope was 0.00495 (inactive). Moreover, the molecule was classed as inactive in experiment [8].

`O=C(O)CC(C(=O)OCC1CCCO1)N1CCOCC1` (centres undefined): the cell count in experiment [1] is 526. Further, the inhibition in experiment [1] was -5.8% (inactive); in [2], -141% (inactive); in [4] it was 10.5% (inactive); in experiment [9], -1.05% (inactive). In addition, in experiment [2], the nuclei count stood at 145%. The z-score in experiment [3] (setting [10]) is 0.582; in [3] (setting [11]) it was -0.928; in experiment [3] (setting [12]), -1.26. Also, in [5], the fluorescence slope was -0.518 (inactive). The NADPH fluorescence slope in experiment [6] is -4.1e-05 (inactive). Besides, the slope in experiment [7] was 0.00538 (inactive). Moreover, the molecule was classed as inactive in experiment [8].

As to `CCOc1nnnc2c1sc1nc(N3CCOCC3)c3c(c12)CC(C)(C)OC3`, in experiment [1], the cell count was 579. Besides, the inhibition was -3.2% (inactive) in [1], -78.7% (inactive) in experiment [2], -6.86% (inactive) in [4] and -7.31% (inactive) in [9]. The molecule further yielded a nuclei count in [2] of 116%. Also, the z-score in [3] (setting [10]) was -0.458; in [3] (setting [11]), -0.399; in [3] (setting [12]), -0.83. Besides, the fluorescence slope in experiment [5] is -0.35 (inactive). In addition, the NADPH fluorescence slope in [6] is 1.4e-05 (inactive). The slope in experiment [7] is 0.00623 (inactive). In addition, the molecule was classed as inactive in [8].

Turning to `OCCCc1nc2ccccc2n1CCc1ccccc1`, the cell count in experiment [1] worked out at 390. The inhibition in [1] is -15.7% (inactive); in experiment [2], -395% (inactive); in [4], 20.8% (inactive); in experiment [9] it was 15.3% (inactive). In addition, the nuclei count in experiment [2] was 203%. Besides, the values for the z-score in [3] (setting [10]), in experiment [3] (setting [11]) and in experiment [3] (setting [12]) were 1.19, -1.69 and -0.407, respectively. Moreover, the fluorescence slope in experiment [5] was -0.421 (inactive). The NADPH fluorescence slope in [6] is -4.3e-05 (inactive). Moreover, in [7], the slope is 0.00481 (inactive). The result in experiment [8] was inactive.

In the case of `N#CC1=C(N)N2C(=C(C#N)C1c1ccccc1)Sc1ccccc12` (centres undefined), in experiment [1], the cell count amounted to 653. Also, the inhibition in [1] was -14.8% (inactive); in experiment [2] it was 9.7% (inactive); in [4] it was 17.7% (inactive); in [9], 44.9% (inactive). Besides, in experiment [2], the nuclei count was determined as 116%. For the same molecule, the z-score in experiment [3] (setting [10]) was 1.49; in experiment [3] (setting [11]), -0.461; in [3] (setting [12]), -0.35. For the same molecule, the fluorescence slope in [5] was -0.452 (inactive). Moreover, the NADPH fluorescence slope in experiment [6] was -9.4e-06 (inactive). In addition, the slope in [7] is 0.0107 (inactive). In addition, the molecule was classed as inactive in experiment [8].

Consider `CC1(C)Cc2c(oc3ncn4ncnc4c23)CO1`, for which the cell count in experiment [1] came out at 587. For the same molecule, the inhibition in experiment [1] is -8.9% (inactive); in experiment [2], -143% (inactive); in experiment [4], 13.2% (inactive); in [9], 18.4% (inactive). In experiment [2], this molecule showed a nuclei count of 102%. For the same molecule, the z-score in [3] (setting [10]) was -0.312; in [3] (setting [11]), -1.57; in [3] (setting [12]) it was 0.382. The fluorescence slope in [5] was -0.569 (inactive). For the same molecule, in experiment [6], the NADPH fluorescence slope was -8.8e-05 (inactive). The slope in experiment [7] is 0.00443 (inactive). Moreover, in experiment [8], the result was inactive.

For the molecule `CCCCOc1ccc(CSC(CC(=O)O)C(=O)O)cc1` (centres undefined), in [1], the cell count was 336. Moreover, the inhibition is -16.7% (inactive) in experiment [1], -75.1% (inactive) in [2], 3.5% (inactive) in [4] and 1.39% (inactive) in experiment [9]. Besides, in experiment [2], the nuclei count is 114%. The values for the z-score in experiment [3] (setting [10]), in [3] (setting [11]) and in [3] (setting [12]) were -0.61, -0.895 and 0.193, respectively. Moreover, the fluorescence slope in [5] is -0.433 (inactive). The NADPH fluorescence slope in experiment [6] is -0.000104 (inactive). Moreover, the slope in experiment [7] is 0.00541 (inactive). The call in [8] was inactive.
